Compound activity: PubChem BioAssay, several laboratories
Sampled rows, rich in hits. Any-hit rate of the full collection: about 1.7%.
Runt-CBFb FRET: inhibitors of human RUNX1 Runt domain binding to CBFb | Q01196+Q13951 | Cerulean-Runt/Venus-CBFb FRET ratio 530/480, 1 h | inhibition, % at 20 µM | hit rate 0.46% among 220,000 | AID 1496;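 active = inhibition over about 50% at 20 µM in the single-dose screen, limit read from the data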;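 note: 0% = DMSO wells and 100% = excess unlabeled CBFb competitor control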
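Buffer or medium: Tris pH 7.5 buffer with BSA. Assay system: Cerulean-labeled Runt domain protein. Amount: each fluorescent fusion protein 100 nM. Read-out basis: loss of energy transfer signal. Incubation: 1 h compound exposure, room temperature. Probe or stimulus: Venus-CBFb binding partner, 100 nM. Detection: FRET, excitation 422 nm, emission at 530 and 480 nm.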
RanGTP-Impb inh: disruptors of Ran-importin-beta complex formation – biochemical, FRET, CFP-Ran, YFP-importin-beta, homogeneous, primary screen; cell-free CFP-Ran/YFP-importin-beta FRET ratio; inhibition, % (test concentration not listed); hit rate 1.1% among 300,000; AID 2216;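 active = more than half of the replicate wells show a fall in the fluorescence ratio signal beyond about 16%, limit read from the data, passing the limit was not always enough; inconclusive = exactly half of the replicate wells pass the set limit; inactive = fewer than half of replicates pass the limit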;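 note: 0% = DMSO wells and 100% = Ran loaded with GDP instead of GTP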
Runt-SMMHC FRET: blocks binding of human RUNX1 Runt domain to CBFb-SMMHC. Q01196+Q13951. Cerulean-Runt/Venus-CBFb-SMMHC FRET ratio 530/480, 1 h. inhibition, % at 20 µM. hit rate 0.74% among 220,000;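 active = mean inhibition across duplicate retests at 20 µM reaching about 50%, limit read from the data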;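 note: 0% = DMSO wells and 100% = wells with excess untagged CBFb-SMMHC; inhibitors lower the FRET ratio by blocking Runt binding to CBFb-SMMHC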
Vif imaging: blocks HIV Vif function; HEK293T cells, Vif self-association by quenched fluorescence, imaging, 24 h; inhibition, % at 7.49 µM; hit rate 0.35% among 340,000; AID 602346; in the data active = inhibition above about 50%, passing the limit was not always enough; inconclusive = no clear call, values can overlap the other calls; inactive = below about 31%
Rce1 inh: blocks yeast Ras-converting enzyme. calls only. yeast membranes, quenched prenylated peptide cleavage fluorescence. hit rate 0.27% among 290,000. AID 2563;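 active = fall in fluorescence gain of 50% or more versus controls, with final raw signal at or below 3038400; inconclusive = same 50% fall but final raw signal above 3038400; inactive = fall in fluorescence gain under 50%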;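 note: plate controls were neutral control wells for no effect and wells lacking membranes for full effect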
Target sequence (Q03530 whole entry, looked up): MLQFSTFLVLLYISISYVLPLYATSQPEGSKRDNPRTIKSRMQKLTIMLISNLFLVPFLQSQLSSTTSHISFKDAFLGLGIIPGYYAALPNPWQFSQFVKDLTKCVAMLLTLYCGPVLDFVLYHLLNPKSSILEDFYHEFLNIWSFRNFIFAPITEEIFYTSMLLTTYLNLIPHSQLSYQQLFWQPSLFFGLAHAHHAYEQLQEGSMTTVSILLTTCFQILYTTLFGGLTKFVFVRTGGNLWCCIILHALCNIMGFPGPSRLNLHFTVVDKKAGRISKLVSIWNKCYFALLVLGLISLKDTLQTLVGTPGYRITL
Starred values were filed as active, the others as inactive; i = inactive; ? = inconclusive; . = no result shown; + = active, no number.

SMILES | Runt-CBFb FRET | RanGTP-Impb inh | Runt-SMMHC FRET | Vif imaging | Rce1 inh
CN1c2ccccc2C(C)(C)[C@]12C=Cc1cc(O)ccc1O2 | 10 | ? | -7 | 74* | .
COc1ccc(NC(=O)c2ccc(COc3ccccc3OC)o2)cc1OC | -1 | 13* | -5 | . | i
O=C(NCc1ccccc1)C(c1ccccc1F)N(C(=O)c1csnn1)C1CCCC1 (stereo unspecified) | . | -3 | . | 4 | i
CCC(=O)N1CCC1(C)C(=O)Nc1cnc2ccccc2c1 (stereo unspecified) | . | . | . | -7 | .
C/C(=N\Nc1nccnc1Cl)c1ccc(O)c(C)c1 | . | 3 | . | -4 | i
O=S(=O)(c1ccccc1)c1cnn2c(C(F)(F)F)cc(-c3ccccc3)nc12 | 3 | -3 | 14 | -7 | i
O=C(O)c1ccccc1Nc1ccnc(C(F)(F)F)c1 | . | 3 | . | -9 | i
CC1CCCCN1c1cc(C#N)c(C#N)cc1[N+](=O)[O-] (stereo unspecified) | -3 | -5 | 2 | 2 | i
CCCCCCc1cc2cc(C(=O)NC)c(=N)oc2cc1O | 10 | 166* | 60* | 27 | i
COc1ccccc1-n1c(N)c(C(=O)NCC2CCCO2)c2nc3ccccc3nc21 (stereo unspecified) | -6 | 57* | 2 | -8 | i
Oc1c(CN2CCc3ccccc3C2)cc(Cl)c2cccnc12 | 3 | 23* | -15 | 0 | i
O=C(CCN1CCOCC1)Nc1ccc(Cl)cc1 | . | ? | . | 74* | i
CCCC(=O)N1CCCC1(C)C(=O)NCc1ccc(SC)cc1 (stereo unspecified) | . | . | . | 15 | .
COc1cc(NC(=O)COC(=O)CO/N=C(\C)c2ccc3c(c2)OCO3)cc(OC)c1OC | . | 2 | . | 9 | i
C=CCc1cccc(/C=N/NC(=O)c2ccccc2OC)c1O | 2 | 39* | 2 | -4 | i
CCOC(=O)c1ccc[n+](CC(=O)c2ccc(OC)cc2)c1 | -1 | 7 | -6 | 7 | i
CCN1CCc2c(sc(NC(=S)NC(=O)c3ccccc3)c2C#N)C1 | 12 | 141* | -14 | 0 | i
Oc1ccc(-c2nc3ccccc3s2)c(O)c1 | 6 | -5 | 8 | -2 | i
O=C1c2ccccc2C(=O)N1Cc1nc2ccccc2c(=O)n1CCCn1ccnc1 | 0 | . | -2 | -1 | i
CCn1cc(Br)c(C(=O)Nc2ccc(Cl)c(Cl)c2)n1 | -4 | 57* | 3 | 12 | i
COc1cc(CN2C[C@@H](CO)O[C@@H](n3cnc4c(N5CCOCC5)ncnc43)C2)cc(OC)c1OC | . | . | . | 1 | .
CCOC(=O)c1ccc2nc(Nc3nc4ccc(F)cc4s3)sc2c1 | 5 | 7 | 32 | 6 | i
O=C(CN1CCN(S(=O)(=O)c2ccccc2)CC1)N1CCc2ccccc21 | . | . | . | -7 | .
O=C(COc1ncnc2cc([N+](=O)[O-])ccc12)NC(=O)NC1CCCCC1 | 0 | 1 | 1 | 13 | +
CCOC(=O)C1CCN(c2nc3ccccc3nc2C(C#N)C(=O)OCCOC)CC1 (stereo unspecified) | 1 | ? | 6 | . | i
SMILES | Runt-CBFb FRET | RanGTP-Impb inh | Runt-SMMHC FRET | Vif imaging | Rce1 inh
O=C(COc1ccc2c3c(c(=O)oc2c1)CCC3)NCC(O)c1ccccc1 (stereo unspecified) | . | -2 | . | 3 | i
O=C(O)c1ccc(S(=O)(=O)N2CCCCCC2)cc1 | 3 | 2 | -1 | -1 | i
CC(=O)Nc1ccc(S(=O)(=O)Nc2nc3nc(-c4ccccc4)cc(-c4ccccc4)n3n2)cc1 | . | ? | . | . | i
O=C(c1ccccc1)c1cc2ccccc2oc1=O | . | -1 | . | -10 | i
O=C(COc1ccccc1)Nc1nnc(-c2ccc(Cl)s2)o1 | 3 | 1 | 4 | 7 | i
CCCc1cc(=O)oc2cc(OCC(=O)NCCc3c[nH]c4ccc(OC)cc34)ccc12 | . | 1 | . | -6 | i
O=C(NCc1ccco1)c1cc2nc(-c3cccs3)cc(C(F)(F)F)n2n1 | 24 | 20* | 39 | -8 | i
O=C(c1cn(-c2ccccc2)nc1-c1cccs1)N1CCN(c2ccccn2)CC1 | -2 | 0 | -1 | . | +
CCn1nnnc1SCC(=O)c1cccc(OC)c1 | 2 | 1 | 4 | -3 | i
O=C(Nc1ncccn1)c1cc([N+](=O)[O-])cc([N+](=O)[O-])c1 | -1 | 2 | 0 | . | i
CCCSc1nc2sc3c(c2c(=O)[nH]1)CCN(Cc1ccccc1)C3 | -48 | -16 | -120 | -8 | i
Cc1ccc(C(=O)c2nccn2C)cc1C | . | 0 | . | -5 | i
Cc1ccsc1C1NC(=O)c2c(sc3c2CCN(C)C3)N1 (stereo unspecified) | 106* | 132* | 73* | i | i
Cc1nc(C(=O)N2CCc3c([nH]c4ccccc34)C2c2ccccn2)cs1 (stereo unspecified) | . | 1 | . | -7 | i
O=C(CCCN1C(=O)/C(=C\c2cccc(Br)c2)SC1=S)Nc1ccc(C(=O)O)cc1 | . | . | . | 77* | .
CC(C)N1C(=O)S/C(=C\c2ccc(-c3ccc(Cl)c(C(=O)O)c3)o2)C1=O | . | 26* | . | 1 | i
Cc1c(N(C)C(=O)COc2ccc3ccccc3c2)c(=O)n(-c2ccccc2)n1C | . | 3 | . | 15 | i
c1ccc2c(Nc3ccc4c(c3)OCCO4)c3c(nc2c1)CCCC3 | 1 | 0 | -7 | -6 | i
CC(C)C(=O)Nc1sc2c(c1C(N)=O)CCN(Cc1ccccc1)C2 | . | 134* | . | 2 | i
CC(OC(=O)c1cccc(O)c1)C(=O)N(C)Cc1ccccc1 (stereo unspecified) | . | 7 | . | -14 | i
C=CC[C@H](CC(=O)NCCO)C(=O)NC[C@@H](OC(=O)[C@@H](CC=C)CC(=O)OC(C)(C)C)c1ccccc1 | . | . | . | -10 | .
CN(C)S(=O)(=O)c1cccc(NC(=S)N/N=C/c2cc(Br)ccc2O)c1 | 3 | 5 | 81* | -7 | i
COc1ccc(/C=N/NC(=O)c2cc(C(C)(C)C)[nH]n2)cc1COc1ccc(F)cc1F | -2 | 51* | -1 | -2 | i
CC1CCCCC1NC(=O)CN1C(=O)c2cccc(N)c2C1=O (stereo unspecified) | 21 | -4 | 86* | -2 | i
CCCn1nnnc1SCC(=O)N1CCCC1 | 0 | 1 | 8 | 4 | i
